p-CIP stab down: p/CIP-EGFP fusion destabilizers, primary screen, fluorescence, F442A cells. decrease of EGFP signal, % at 10 µM. 0.01% of 290,000 active. 16 h. AID 1984, 2009. Q05BA5;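 active = EGFP signal decrease of at least 30% at 10 µM or well 3 SD below plate mean, unless failing retest; inactive = the rest, including hits failing retest or dose response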
UPR XBP1 act: activators of adaptive XBP1 UPR arm, primary screen, cell-based, CHO-XBP1 luciferase reporter, luminescence, uHTS; AID 463104, 2010; activation, % at 20 µM; IRE1-XBP1 UPR activation; percent of tunicamycin response, DMSO as zero; 0.33% of 330,000 active;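 active = versus positive control, 20 µM dose yields 30% or more activation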;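 also: 100% = tunicamycin at 10 µg/mL and 0% = DMSO only wells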
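Material: CHO cell line with stable XBP1 luciferase reporter; schedule: 16-18 h cell attachment at 37 °C, then 6 h compound exposure; signal: glow luminescence from Steady-Glo reagent; medium: serum-containing F12 medium, 10% FBS; benchmarks: tunicamycin 10 µg/mL and vehicle-only wells; read-out: percent activation relative to tunicamycin reference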
Dynein transport: inhibitors of GR-EGFP nuclear translocation, primary screen, dynein cargo transport inhibitor project, imaging, high-content, 3617.4 mouse cells; 0.47% of 220,000 active; test concentration mostly 20 µM; stimulated with dexamethasone, 1 µM; active compounds read low; z-score, hits read low;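 active = plate z-score of nuclear minus cytoplasmic receptor signal below a set negative limit, without overly bright fluorescence or cell loss, cut at about -3.5 in these data, passing the limit was not always enough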;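 also: z-score of nuclear minus cytoplasmic ring GR-EGFP intensity difference per well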
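Buffer or medium: tetracycline-free induction medium containing charcoal-stripped FBS / Reagent: dexamethasone agonist, 1.0 µM final, for 30 min / Technique: automated 10x imaging of fixed Hoechst-stained cells / Times: induction 48 h, compound 1 h, agonist 30 min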
B2AR ag: beta2AR agonists driving receptor internalization, primary screen, cell-based, FAP fluorogen, flow cytometry | AID 504454, 2011 | response, % (test concentration not listed) | 0.43% of 340,000 active | Am2.2-beta2AR cells;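 active = response above a set limit, near 3 SD of response in nonfluorescent compounds, cut at about 42% in these data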
CHOP UPR activ: activators of apoptotic CHOP UPR arm, primary screen, cell-based, CHO-CHOP luciferase reporter, luminescence, uHTS. UPR activation; percent of tunicamycin response over DMSO baseline. activation, % at 10 µM. 0.34% of 330,000 active;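 active = at 10 µM dose, activation of 40% or more, normalized to positive control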;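 also: 100% = tunicamycin at 10 µg/mL and 0% = DMSO alone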
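System: CHO-CHOP luciferase reporter cell line; amount: 500 cells/well; buffer or medium: F12 medium containing 10% fetal bovine serum; incubation: 6 h compound exposure at 37 °C after overnight seeding; measured by: luciferase luminescence after 10 min with Steady-Glo reagent; evaluation: % reporter activation, DMSO baseline versus tunicamycin full activation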
CHOP inhibitor: inhibitors of CHOP promoter induction, primary screen, cell-based, unfolded protein response, luciferase reporter. inhibition, % at 10 µM. 3.8% of 220,000 active. CHO-K1 CHOP-promoter luciferase, tunicamycin-induced, 15-18 h;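 active = compounds that reduced the stress-induced luciferase reporter signal by more than about 70% of percent inhibition, limit read from the data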;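 also: 0% = tunicamycin plus vehicle and 100% = wells without tunicamycin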
Starred values were filed as active, the others as inactive; nt = no result shown; ! = a repeat was not active. This excerpt belongs to a sample that is enriched for hits.

SMILES	p-CIP stab down	UPR XBP1 act	Dynein transport	B2AR ag	CHOP UPR activ	CHOP inhibitor
N=c1ccn2c(n1)OC1[C@@H](O)[C@@H](CO)O[C@H]12 (stereo partly specified)	nt	nt	nt	nt	nt	16.1
COc1cc(CNc2ccc(O)cc2)cc(Br)c1OCc1ccccc1F	-16.8	-1.0	-1.49	10.1	4.3	87.1*
N#CC(C(=O)Nc1ccc(Cl)c(Cl)c1)=C1Nc2ccccc2N1	-8.7	14.3	-0.156	-11.1	1.5	72.9*
Clc1ccccc1OCc1nc(-c2ccccn2)no1	-4.0	-3.6	-1.12	-3.9	0.3	39.2
Cc1cc(/C=C2\C(=N)N3C(SCc4ccccc4)=NSC3=NC2=O)c(C)n1Cc1ccccc1	-10.5	-0.3	-0.253	7.3	1.0	87.6*
O=C(Nc1ccccc1)Nc1nnc(Cc2ccc([N+](=O)[O-])cc2)s1	-4.4	1.8	0.0355	-4.0	5.2	90.3*
CSc1ccccc1NC(=O)CN(c1cc(C)cc(C)c1)S(C)(=O)=O	-18.7	-1.9	0.39	-7.9	0.0	47.0
CCC1CCCCN1Cc1nc2c(c(=O)n(C)c(=O)n2C)n1Cc1ccccc1 (stereo unspecified)	2.8	-0.9	1.17	-15.8	-0.2	82.9*
C=CCN1C(=O)C(Cc2ccc(C)cc2)S/C1=N/N=C/c1ccco1 (stereo unspecified)	-13.6	8.1	-0.63	-9.9	-0.4	76.3*
CNC(=O)CN1C(=O)C2C3C=CC(C3)C2C1=O (stereo unspecified)	-2.3	0.1	0.922	-3.5	-1.2	77.9*
COC(=O)C1=C(O)/C(=C\c2ccc(CNC(=O)C(=O)Nc3ccc(C)cc3)o2)N=C1C	1.4	-4.5	-0.624	56.4*	3.0	69.1
CCCSc1nc(C)c(C(C)=O)cc1C#N	4.5	-1.2	2.4	-1.1	-2.9	70.1*
CSc1ccc(/C=C/C(=O)Nc2ccccc2)cc1	8.3	-4.2	0.369	13.2	-3.2	84.4*
O=C(CSc1nc2ccccc2o1)NCc1ccc2c(c1)OCO2	-13.6	-2.2	-0.579	3.0	1.9	79.3*
O=C(CC1Sc2ccccc2NC1=O)c1ccc(Br)cc1 (stereo unspecified)	4.2	2.4	-0.374	-5.0	5.9	71.6*
CC1=C(C(=O)OCC2CCCO2)C(c2ccc(Cl)c(Cl)c2)NC(=O)N1 (stereo unspecified)	3.0	-3.3	0.741	-7.6	1.2	17.8
O=C(O)c1ccccc1-c1nc2ccccc2[nH]1	8.6	-1.2	-0.238	-4.2	3.2	-18.3
CC1(C)Cc2c(C#N)c(N3CCN(C(=O)c4ccco4)CC3)nc(Cc3ccccc3)c2CO1	-12.5	-6.6	-0.884	9.6	3.0	87.6*
Cc1cccc2cc(C#N)c(NCCNS(=O)(=O)c3ccccc3)nc12	-6.3	-1.1	-0.572	1.6	0.7	38.1
O=C(COc1ccccc1)Nc1cccc(-c2nc3cc4ccccc4cc3[nH]2)c1	-12.8	19.2	1.79	29.1	11.4	70.7*
CCCCn1c(N)c(N(C(=O)CSc2nncn2-c2ccccc2)C2CCCC2)c(=O)[nH]c1=O	nt	nt	nt	-7.5	nt	nt
O=C(NCCCN1CCN(c2ccccc2F)CC1)Nc1ccccc1[N+](=O)[O-]	9.2	-0.6	0.371	-11.9	0.1	32.7
C/C(=N\Nc1nc(Cl)c(Cl)cc1Cl)c1ccc(S(=O)(=O)NCc2ccco2)cc1	-9.6	-0.1	-0.911	6.7	-0.6	87.2*
NC(=O)CC(NC(=O)Cc1ccc(Br)cc1)c1ccc(NCc2ccc(F)c(F)c2)c([N+](=O)[O-])c1 (stereo unspecified)	-5.2	-3.0	-0.364	-5.9	2.0	76.3*
COC(=O)c1cccc(COC(=O)c2ccc(CS(=O)(=O)c3ccc(C)cc3)cc2)c1	-13.5	-1.2	-0.307	0.1	-1.7	17.4
SMILES	p-CIP stab down	UPR XBP1 act	Dynein transport	B2AR ag	CHOP UPR activ	CHOP inhibitor
Cc1ccc(S(=O)(=O)N[C@H](C(=O)Oc2ccc3c(C(F)(F)F)cc(=O)oc3c2)c2ccccc2)cc1	-3.2	2.3	-1.42	-4.4	-1.2	75.2*
Cc1ccc2[nH]c(=O)c(-c3noc(-c4ccncc4)n3)cc2c1	nt	nt	-0.153	nt	nt	nt
CCCCCc1cc(=O)oc2c(C(CCN3CCCC(C)C3)c3cc(OC)c(OC)c(OC)c3)c(OC)cc(OC)c12 (stereo unspecified)	-10.8	10.1	0.977	14.2	21.4	93.0*
Cc1ccc(-n2c(CCc3ccccc3)nnc2SCC(=O)NCc2ccccc2)cc1C	-8.9	-1.5	-0.961	0.1	2.5	85.1*
CS(=O)(=O)c1ccc(Cl)c(NC(=O)COC(=O)CCCN2C(=O)c3cccc4cccc(c34)C2=O)c1	nt	2.2	nt	4.1	0.7	nt
CCN(c1ccc(NS(=O)(=O)c2cc(Cl)ccc2Cl)cc1)C(C)C	-0.3	0.0	-0.42	1.5	1.5	93.3*
Cc1cc(Br)ccc1SCC(=O)OCC(=O)Nc1ncc(C(F)(F)F)cc1Cl	1.5	-0.3	-0.262	2.1	0.3	57.2
CCN(CC)CCNC(=O)c1ccc(Sc2ccc(Cl)cc2)c(NC(C)=O)c1	15.7	-2.1	-1.27	-1.7	1.3	24.1
O=C(C[C@H]1C[C@H](C(=O)N2CCCCC2)[C@@]2(CCc3ccccc3)c3[nH]c4cc(-c5ccco5)ccc4c3CCN2C1=O)NCCN1CCOCC1	nt	7.0	nt	42.5*	6.5	nt
CCOC(=O)Cn1c(S(=O)(=O)Cc2ccccc2Cl)nc(-c2ccccc2)c1-c1ccccc1	-5.8	-1.1	-0.102	11.8	6.3	70.1*
Cc1ccc2oc3c(c(=O)c2c1)C(c1cccc(Br)c1)N(Cc1ccco1)C3=O (stereo unspecified)	-6.6	nt	1.3	-4.0	nt	80.9*
CCCOc1ccc(NC(=O)CC2C(=O)N(CC)C(=S)N2Cc2cccs2)cc1 (stereo unspecified)	-6.3	0.5	0.938	-5.1	-1.4	92.9*
O=C1OC(c2ccccc2)=N/C1=C\C=C\c1ccccc1[N+](=O)[O-]	5.3	-2.2	-1.12	7.6	-0.8	70.7*
Cc1cccc(N2CCN(CC(=O)Nc3ccc(-n4cnnn4)cc3)CC2)c1C	-14.9	0.5	0.515	3.8	-4.9	94.1*
O=C(CSc1nnc(SCc2ccc(Cl)cc2)s1)N/N=C/c1ccc(Cl)cc1Cl	-6.7	70.1*	-0.756	-5.2	3.4	73.3*
Cc1noc(C)c1-c1ccc2nc[nH]c(=O)c2c1	nt	2.5	nt	-1.2	-0.5	nt
C=CCC[C@H](Cc1ccc(F)cc1)C(=O)OC[C@@H](Cc1c[nH]c2ccccc12)NC(=O)[C@@H](CC=C)CC(=O)N(CCO)Cc1ccccc1	nt	1.9	nt	21.8	10.2	nt
CCN(c1ccc2c(c1)OCO2)S(=O)(=O)c1cc2c(cc1Br)CCN2C(=O)C1CC1	nt	nt	nt	24.4	nt	nt

Source: PubChem (several laboratories)
